Assay results from PMC9200056 (Chemical Science, 2022).
Each block holds one substance with its values, some of them ahead of it. Non-standard residues stand in square brackets, D forms with d. *: point of attachment. 1Nal = N[C@@H](Cc1cccc2ccccc12)C(=O)O; ACC = NC(=O)Cc1cc(=O)oc2cc(N*)ccc12; Igl = N[C@H](C(=O)O)C1Cc2ccccc2C1; hArg = N=C(N)NCCCC[C@H](N)C(=O)O; Dab = NCC[C@H](N)C(=O)O; Cbz = O=C(OCc1ccccc1)*

Legend:
Format in all cases: biochemical
[1] = target: APC (activated protein C) (Homo sapiens, UniProt P04070); assay: Initial substrate screening; conditions: for increase in activity on exchanging L-Nle(O-Bzl) (SMA4) at P3: initial screening, 1 μM substrate, relative to SMA4
Summary of the method: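 Plasma-derived human APC (thrombin–thrombomodulin-activated) was preincubated 15 min at 37 °C in Tris/NaCl/CaCl2 buffer, pH 7.4, then added to ACC substrates at 1 μM final. Final APC was 50–90 nM, chosen per substrate set. ACC release was read at 355/460 nm for 30 min. Rates (RFU s−1) came from the linear portion and were adjusted to equal enzyme activity; at least 2 repeats were averaged.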

fXa (factor Xa) [2] = target: T1, fXa (factor Xa) (Homo sapiens, UniProt P00742); assay: Initial substrate screening; conditions: 1 μM substrate, relative to SMX15
Summary of the method: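 ACC fluorogenic substrates at 1 μM final, from 10 mM stocks diluted 100-fold in DMSO. fXa (7–100 nM, set per substrate for adequate signal) preincubated 15 min at 37 °C in 20 mM Tris, 150 mM NaCl, 5 mM CaCl2, pH 7.4. Hydrolysis read for 30 min at 37 °C (ex 355, em 460 nm). Linear-phase RFU s−1 normalised to equal enzyme activity, averaged over at least two repeats.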

thrombin in human plasma = assay: Thrombin labeling by fluorescent ABP in human plasma; conditions: EDTA plasma diluted 7.5 times, probe 20 μM, 60 min, 37 °C; SDS–PAGE
Summary of the method: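 Human plasma from EDTA-anticoagulated whole blood, diluted 7.5-fold in Tris/NaCl/5 mM CaCl2 buffer, pH 7.4, incubated 1:1 with thrombin-directed Cy7 probe (1–20 μM) for 60 min at 37 °C. Reduced in SDS/DTT at 95 °C, run on 12% SDS–PAGE and blotted. Sheep anti-fII for 7 h, then Alexa 680 secondary. Cy7 imaged at 784 nm, antibody at 658 nm. At least 3 replicates.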

fXa (factor Xa) [3] = target: T1, fXa (factor Xa); assay: Inhibition kinetics; conditions: ratio of kobs/I values
fXa (factor Xa) [4] = target: T1, fXa (factor Xa); assay: Substrate kinetics
Summary of the method: (§1)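 Purified plasma-derived human enzymes were preincubated 15 min at 37 °C in Tris/NaCl/CaCl2 buffer, pH 7.4. They were added to eight serially diluted ACC substrate concentrations (4.68 nM–741 μM overall). ACC release was followed at 355/460 nm for 30 min at 37 °C to derive kcat, KM and kcat/KM; at least duplicate runs were averaged.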

thrombin [5] = target: T2, thrombin (Homo sapiens, UniProt P00734); assay: Inhibition kinetics; conditions: ratio of kobs/I values
APC in human plasma = assay: APC labeling by fluorescent ABP in human plasma; conditions: EDTA plasma diluted 7.5 times, probe 20 μM, 60 min, 37 °C; SDS–PAGE
Summary of the method: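 Human plasma from EDTA-anticoagulated whole blood, diluted 7.5-fold in 20 mM Tris, 150 mM NaCl, 5 mM CaCl2, pH 7.4, mixed 1:1 with APC-directed Cy5 probe (1–20 μM), 60 min, 37 °C. SDS/DTT reduction at 95 °C for 5 min, then 12% SDS–PAGE and nitrocellulose blot. Chicken anti-protein C for 7 h, then Alexa 488 secondary. Cy5 imaged at 658 nm, antibody at 488 nm. At least 3 replicates.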

thrombin [6] = target: T2, thrombin; assay: Substrate kinetics; conditions: ratio of kcat/KM values
Summary of the method: as §1

T1 sequence (P00742 235-488 limits assumed): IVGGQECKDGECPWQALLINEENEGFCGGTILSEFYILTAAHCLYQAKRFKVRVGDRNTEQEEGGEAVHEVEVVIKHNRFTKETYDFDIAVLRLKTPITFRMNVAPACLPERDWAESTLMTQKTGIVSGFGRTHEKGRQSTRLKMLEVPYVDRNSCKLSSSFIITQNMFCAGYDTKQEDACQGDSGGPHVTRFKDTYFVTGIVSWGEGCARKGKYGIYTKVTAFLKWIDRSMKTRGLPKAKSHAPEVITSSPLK
T1 sequence (P00742 41-179 partner limits assumed): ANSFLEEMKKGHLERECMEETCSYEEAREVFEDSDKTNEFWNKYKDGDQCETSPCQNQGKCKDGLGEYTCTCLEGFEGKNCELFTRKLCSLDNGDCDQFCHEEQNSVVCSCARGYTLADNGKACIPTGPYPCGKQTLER
Chain of APC (activated protein C) (P04070 212-461 limits assumed): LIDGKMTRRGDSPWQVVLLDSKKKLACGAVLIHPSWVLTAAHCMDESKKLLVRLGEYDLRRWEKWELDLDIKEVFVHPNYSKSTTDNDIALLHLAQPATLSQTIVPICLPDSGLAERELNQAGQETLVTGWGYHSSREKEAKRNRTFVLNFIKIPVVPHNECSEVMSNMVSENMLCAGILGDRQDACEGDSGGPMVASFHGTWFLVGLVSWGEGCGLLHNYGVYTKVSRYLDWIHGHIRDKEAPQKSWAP
Chain of APC (activated protein C) (P04070 43-197 partner limits assumed): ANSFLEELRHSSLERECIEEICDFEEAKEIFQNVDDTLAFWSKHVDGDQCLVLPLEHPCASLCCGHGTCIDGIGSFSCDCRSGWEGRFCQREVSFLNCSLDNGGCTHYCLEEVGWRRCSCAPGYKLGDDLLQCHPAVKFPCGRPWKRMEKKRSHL

increase in activity on exchanging L-Nle(O-Bzl) (SMA4) at P3 [1]: 5.5 fold
Substance: Ac-Lys-Glu(Bzl)-Lys(2-Cl-Z)-Arg-AC C [SMA3]

Substance: Ac-Arg(NO2)-hArg-1-Nal-Arg-AC C [SMX13]
change of overall activity on replacing D-Pro (SMX15) at P4 (fXa (factor Xa) [2]): only a slight decrease in the overall activity

Substance: Ac-K[Dab](Cbz)[Igl]R-{ACC} (SMILES CC(=O)N[C@@H](CCCCN)C(=O)N[C@@H](CCNC(=O)OCc1ccccc1)C(=O)N[C@H](C(=O)N[C@@H](CCCNC(=N)N)C(=O)Nc1ccc2c(CC(N)=O)cc(=O)oc2c1)C1Cc2ccccc2C1) [SMA5]
cleaved more efficiently than the best natural substrate (SMA54) ([1]; relative to SMA54): approximately 50 fold

Substance: Cy7–6-Ahx–hCha–Cys(MeBzl)–Pip–Arg^P(OPh)2 [P-SMII222]
selectivity of thrombin labeling in human plasma at 20 μM probe (thrombin in human plasma): selectivity was maintained with thrombin labeling

inhibition of APC less efficient than fXa (fXa (factor Xa) [3]): 75 fold
Substance: Cy3–6-Ahx–DPro–hArg–1-Nal–Arg^P(OPh)2 [P-SMX152]

Substance: Ac-[dP][hArg][1Nal]R-{ACC} (SMILES CC(=O)N1CCC[C@@H]1C(=O)N[C@@H](CCCCNC(=N)N)C(=O)N[C@@H](Cc1cccc2ccccc12)C(=O)N[C@@H](CCCNC(=N)N)C(=O)Nc1ccc2c(CC(N)=O)cc(=O)oc2c1) [SMX15]
times more hydrolyzed by fXa than by thrombin (fXa (factor Xa) [4]; ratio of kcat/KM values): 358 times

increase in activity on exchanging L-Nle(O-Bzl) (SMA4) at P3 [1]: 22 fold
Substance: Ac-Lys-Agp-Lys(2-Cl-Z)-Arg-AC C [SMA2]

kobs/I selectivity: thrombin inhibition more rapid than APC (thrombin [5]): 348 fold
kobs/I selectivity: thrombin inhibition more rapid than fXa (thrombin [5]): 2087 fold
Substance: Ac–hCha–Cys(MeBzl)–Pip–Arg^P(OPh)2 [I-SMII22]

increase in activity on exchanging L-Nle(O-Bzl) (SMA4) at P3 [1]: 13 fold
Substance: Ac-Lys-Dab(Z )-Lys(2-Cl-Z)-Arg-AC C [SMA1]

Substance: Ac-M[hArg][1Nal]R-{ACC} (SMILES CSCC[C@H](NC(C)=O)C(=O)N[C@@H](CCCCNC(=N)N)C(=O)N[C@@H](Cc1cccc2ccccc12)C(=O)N[C@@H](CCCNC(=N)N)C(=O)Nc1ccc2c(CC(N)=O)cc(=O)oc2c1) [SMX61]
increase of the kcat/KM value on exchanging D-Pro at P4 (SMX15) for L-Met (fXa (factor Xa) [4]; fXa, relative to SMX15): 55%

Substance: Ac-Gln-hArg-1-Nal-Arg-AC C [SMX14]
change of overall activity on replacing D-Pro (SMX15) at P4 (fXa (factor Xa) [2]): only a slight decrease in the overall activity

Substance: Cy5–6-Ahx–Lys–Dab(Z)–Lys–Arg^P(OPh)2 [P-SMA172]
off-target labeling in human plasma at 20 μM probe (APC in human plasma): only minor additional labeling between 25 and 35 kDa

Substance: Ac–hCha–Cys(MeBzl)–Pip–Arg–ACC [SMII22]
kcat/KM selectivity for thrombin over APC (thrombin [6]): 3383 fold
kcat/KM selectivity for thrombin over fXa (thrombin [6]): 162 fold
